Test results taken from ChEMBL document CHEMBL5661964, “Selective in vivo and in vitro effects of a small molecule inhibitor of cyclin-dependent kinase 4” (J Natl Cancer Inst, 2001).
Active and inactive are the calls of the source. The rule behind the calls is not given here.

Tests used:
HCT-116 [1] = test: Antitumor activity against human HCT-116 cells xenografted in nude mouse assessed as decrease tumor volume at 30 mg/kg, ip administered every 12 hrs measured after 29 days; format: functional, organism-based; conditions: time 29.0 day
Method in brief: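 Female BALB/c nu/nu mice (19–21 g), 8 per group, injected s.c. with 0.1 mL HCT116 suspension (1 × 10^7 viable cells/mL in Hanks' buffer). Treatment started at about 100 mm3 (day 20). Dosing i.p. in 5% DMSO/0.05% Tween 80/95% saline at 10 mL/kg for 29 days; vehicle controls. Caliper volumes taken blinded every 2–4 days as length × width² × π/6. Dunnett ANOVA; growth rate compared as log-volume slopes.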

HCT-116 [2] = test: Induction of cell cycle arrest in human HCT-116 cells assessed as number of cells at S phase at 10 uM after 24 hrs in presence of 10% serum by flow cytometry analysis (reference value: 36.3%); format: functional
Method in brief: (§1)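 HCT116 cells in McCoy's 5A were serum-starved 72 h in 0.1% serum, then released for 24 h into 10% serum with or without compound. They were fixed in 70% ethanol, RNase-treated (3 mg/mL, 30 min, 37 °C) and stained with 50 μg/mL propidium iodide. Flow cytometry on FL-2 area with doublet gating gave the percentages in sub-G1, G0/G1, S and G2/M.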

U2OS [3] = test: Induction of cell cycle arrest in human U2OS cells expressing pRb negative assessed as percentage of cells at G0/G1 phase at 5 uM after 24 hrs by flow cytometry analysis (reference value: 42.5%); format: functional
NIH3T3 = test: Induction of cell cycle arrest in mouse NIH3T3 cells expressing pRb assessed as percentage of cells at S phase at 10 uM after 24 hrs by flow cytometry analysis (reference value: 12.2%); format: functional
MRC5 = test: Induction of cell cycle arrest in human MRC5 cells assessed as number of cells at G0/G1 phase at 5 uM after 24 hrs in presence of 10% serum by flow cytometry analysis (reference value: 64.1%); format: functional
HCT-116 [4] = test: Induction of cell cycle arrest in human HCT-116 cells assessed as number of cells at G0/G1 phase at 10 uM after 24 hrs in presence of 10% serum by flow cytometry analysis (reference value: 49.5%); format: functional; method in brief: as §1
U2OS [5] = test: Induction of cell cycle arrest in human U2OS cells expressing pRb assessed as percentage of cells at G0/G1 phase at 10 uM after 24 hrs by flow cytometry analysis (reference value: 49.8%); format: functional
U2OS [6] = test: Induction of cell cycle arrest in human U2OS cells assessed as percentage of cells at SubG1 phase, cells were released from mimosine block prior to compound addition at 10 uM after 16 hrs by flow cytometry analysis (reference value: 2.2%); format: functional
U2OS [7] = test: Induction of cell cycle arrest in human U2OS cells assessed as percentage of cells at G2/M phase, cells were released from mimosine block prior to compound addition at 10 uM after 16 hrs by flow cytometry analysis (reference value: 47.6%); format: functional
HCT-116 [8] = test: Induction of cell cycle arrest in human HCT-116 cells assessed as number of cells at G2/M phase at 5 uM after 24 hrs in presence of 10% serum by flow cytometry analysis (reference value: 13.1%); format: functional; method in brief: as §1
[9] = molecular target: Hepatocyte growth factor receptor (Homo sapiens, UniProt P08581); test: Inhibition of GST-tagged human c-met expressed in baculovirus infected Sf9 cells using tyrosine-containing peptide substrate in presence of ATP
Hepatocyte growth factor receptor, sequence (P08581 whole entry): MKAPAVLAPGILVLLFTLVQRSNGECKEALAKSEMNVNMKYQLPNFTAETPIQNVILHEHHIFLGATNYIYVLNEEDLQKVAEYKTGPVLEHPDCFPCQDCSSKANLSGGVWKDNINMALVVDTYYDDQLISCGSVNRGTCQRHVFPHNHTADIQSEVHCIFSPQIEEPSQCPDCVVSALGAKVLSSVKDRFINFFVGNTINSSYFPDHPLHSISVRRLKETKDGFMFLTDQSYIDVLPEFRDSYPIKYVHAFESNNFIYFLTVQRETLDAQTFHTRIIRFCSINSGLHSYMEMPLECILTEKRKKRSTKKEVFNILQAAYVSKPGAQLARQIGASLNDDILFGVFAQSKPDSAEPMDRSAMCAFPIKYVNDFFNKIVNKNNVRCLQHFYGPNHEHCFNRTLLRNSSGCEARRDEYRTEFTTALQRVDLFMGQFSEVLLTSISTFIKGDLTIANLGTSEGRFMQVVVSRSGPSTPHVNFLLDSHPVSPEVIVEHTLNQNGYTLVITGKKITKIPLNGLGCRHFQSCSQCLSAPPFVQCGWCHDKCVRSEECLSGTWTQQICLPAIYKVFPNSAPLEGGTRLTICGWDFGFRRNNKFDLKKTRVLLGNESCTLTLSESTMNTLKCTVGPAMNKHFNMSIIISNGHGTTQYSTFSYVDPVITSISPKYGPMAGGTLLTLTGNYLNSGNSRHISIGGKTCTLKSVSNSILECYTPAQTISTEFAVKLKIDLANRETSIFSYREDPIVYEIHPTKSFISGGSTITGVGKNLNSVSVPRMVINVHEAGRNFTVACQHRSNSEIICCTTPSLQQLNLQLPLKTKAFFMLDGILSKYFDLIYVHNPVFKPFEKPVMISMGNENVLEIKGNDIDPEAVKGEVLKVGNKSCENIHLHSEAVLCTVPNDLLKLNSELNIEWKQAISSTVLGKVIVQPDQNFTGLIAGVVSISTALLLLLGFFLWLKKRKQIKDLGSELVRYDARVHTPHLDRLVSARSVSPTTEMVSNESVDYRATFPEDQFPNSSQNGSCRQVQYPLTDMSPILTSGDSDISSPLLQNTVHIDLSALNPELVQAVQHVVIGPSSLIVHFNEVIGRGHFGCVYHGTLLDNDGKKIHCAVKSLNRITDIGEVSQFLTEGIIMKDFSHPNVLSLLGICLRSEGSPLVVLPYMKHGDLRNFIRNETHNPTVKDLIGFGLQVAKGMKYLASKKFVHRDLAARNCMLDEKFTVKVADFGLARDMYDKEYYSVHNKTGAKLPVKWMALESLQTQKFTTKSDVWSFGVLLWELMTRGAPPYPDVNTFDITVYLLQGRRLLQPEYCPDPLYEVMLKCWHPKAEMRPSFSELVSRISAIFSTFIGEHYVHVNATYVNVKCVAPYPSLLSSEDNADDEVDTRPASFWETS

U2OS [10] = test: Induction of cell cycle arrest in human U2OS cells expressing pRb negative assessed as percentage of cells at G0/G1 phase at 10 uM after 24 hrs by flow cytometry analysis (reference value: 42.5%); format: functional

With CCNc1cc(N[C@H]2CC[C@H](O)CC2)nc(Nc2ccc3c(ccn3Cc3ccccc3)c2)n1 the Activity (HCT-116 [1]) was “Active”, the Activity (HCT-116 [2]) was 22.6% and the Activity (U2OS [3]) was 44.8%. For the same compound, the Activity (NIH3T3) was 3.1%, the Activity (MRC5) was 81% and the Activity (HCT-116 [4]) was 60.3%. It also gave an Activity (U2OS [5]) of 82.9%, an Activity (U2OS [6]) of 21.8% and an Activity (U2OS [7]) of 41%. It also gave an Activity (HCT-116 [8]) of 14.6%, an IC50 [9] greater than 10 µM and an Activity (U2OS [10]) of 42.8%.
